Measurements published in ChEMBL document CHEMBL2203146, “Search for anticonvulsant and analgesic active derivatives of dihydrofuran-2(3H)-one” (Bioorg Med Chem, 2012).
Activity calls are given as the source filed them.

How the values were obtained:
Mus musculus [1] = experiment: Anticonvulsant activity in albino CF1 mouse assessed as protection against maximal electroshock-induced seizures at 100 mg/kg, ip after 0.5 hr; assay type: functional, organism-based; parameters: dose 100 mg/kg
Method in brief: (§1)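 Male albino CF No. 1 mice (18–25 g) dosed ip at 30, 100 and 300 mg/kg in saline or 0.5% methylcellulose, tested 15, 30, 60 and 240 min after dosing. Maximal electroshock seizures elicited with 60-cycle alternating current. Scored as animals protected/animals tested, small qualitative groups.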

Mus musculus [2] = experiment: Anticonvulsant activity in albino CF1 mouse assessed as protection against subcutaneous metrazol-induced seizures at 30 to 300 mg/kg, ip after 0.5 to 4 hrs; assay type: functional, organism-based
Method in brief: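 CF No. 1 male mice dosed ip at 30, 100 or 300 mg/kg (saline or 0.5% methylcellulose), then given pentetrazole 85 mg/kg sc as 0.5% solution in posterior midline. Watched 30 min. Protection means no threshold seizure (single clonic spasm episode of at least 5 s). Expressed as protected/tested.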

Mus musculus [3] = experiment: Neurotoxicity in albino CF1 mouse assessed as minimal motor impairment at 100 mg/kg, ip after 0.5 hr by rotorod test; assay type: toxicity, organism-based; parameters: dose 100 mg/kg, route intraperitoneal; settings: in vivo
Method in brief: (§2)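 Rotarod in male CF No. 1 mice after ip dosing (30, 100, 300 mg/kg; saline or 0.5% methylcellulose) at 15–240 min. Knurled plastic rod, 1-inch diameter, 6 rpm. Toxicity means failing to stay on for 1 min on three successive attempts. Recorded as toxic/tested.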

Mus musculus [4] = experiment: Anticonvulsant activity in albino CF1 mouse assessed as protection against maximal electroshock-induced seizures at 300 mg/kg, ip after 0.5 hr; assay type: functional, organism-based; parameters: dose 300 mg/kg; method in brief: as §1
Mus musculus [5] = experiment: Neurotoxicity in albino CF1 mouse assessed as minimal motor impairment at 300 mg/kg, ip after 0.5 hr by rotorod test; assay type: toxicity, organism-based; parameters: dose 300 mg/kg, route intraperitoneal; settings: in vivo; method in brief: as §2
Mus musculus [6] = experiment: Anticonvulsant activity in albino CF1 mouse assessed as protection against maximal electroshock-induced seizures at 100 mg/kg, ip after 4 hrs; assay type: functional, organism-based; parameters: dose 100 mg/kg; method in brief: as §1
Mus musculus [7] = experiment: Neurotoxicity in albino CF1 mouse assessed as minimal motor impairment at 300 mg/kg, ip after 4 hrs by rotorod test; assay type: toxicity, organism-based; parameters: dose 300 mg/kg, route intraperitoneal; settings: in vivo; method in brief: as §2
Mus musculus [8] = experiment: Anticonvulsant activity in albino CF1 mouse assessed as protection against maximal electroshock-induced seizures at 300 mg/kg, ip after 4 hrs; assay type: functional, organism-based; parameters: dose 300 mg/kg; method in brief: as §1
Mus musculus [9] = experiment: Neurotoxicity in albino CF1 mouse assessed as minimal motor impairment at 100 mg/kg, ip after 4 hrs by rotorod test; assay type: toxicity, organism-based; parameters: dose 100 mg/kg, route intraperitoneal; settings: in vivo; method in brief: as §2
Mus musculus [10] = experiment: Anesthetic activity in albino CF1 mouse assessed as latency in response to thermal stimuli administered as 1% solution, sc measured after 15 mins by modified tail immersion test; assay type: functional
Method in brief: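 Male Albino Swiss (CD-1) mice, 6-8 per group, tested at 1% and 2% compound concentration. Tail distal 3 cm immersed in water at 50 ± 0.5 °C 15 min after treatment. Tail-withdrawal latency recorded with a 20 s cutoff. Value is % difference in latency vs vehicle-treated mice. Mean ± SEM, Student's t-test.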

Mus musculus [11] = experiment: Anesthetic activity in […] assessed as latency in response to thermal stimuli administered as 2% solution, sc measured after 15 mins by modified tail immersion test; assay type: functional, albino CF1
Mus musculus [12] = experiment: […] activity in ip dosed albino CF1 mouse assessed as inhibition of phenylbenzoquinone-induced writhing administered after 30 mins prior challenge; assay type: functional
Method in brief: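 Male Albino Swiss (CD-1) mice, 6-8 per dose. Compound given ip in 0.5% methylcellulose. 30 min later, 0.25 ml of 0.02% phenylbenzoquinone injected. After 5 min, writhes counted over 10 min. % effect = (vehicle mean − drug mean)/vehicle mean × 100. ED50 derived; Student's t-test.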

Mus musculus [13] = experiment: Analgesic activity in albino CF1 mouse assessed as inhibition of heat-induced paw licking or jumping behaviour administered after 30 mins prior heat challenge by hot plate method; assay type: functional
Mus musculus [14] = experiment: Anticonvulsant activity in albino CF1 mouse assessed as protection against maximal electroshock-induced seizures at 100 mg/kg, ip after 1 hr; assay type: functional, organism-based; parameters: dose 100 mg/kg; method in brief: as §1
Mus musculus [15] = experiment: Anticonvulsant activity in albino CF1 mouse assessed as protection against maximal electroshock-induced seizures at 100 mg/kg, ip after 0.25 hr; assay type: functional, organism-based; parameters: dose 100 mg/kg; method in brief: as §1
Mus musculus [16] = experiment: Neurotoxicity in albino CF1 mouse assessed as minimal motor impairment at 100 mg/kg, ip after 0.25 hr by rotorod test; assay type: toxicity, organism-based; parameters: dose 100 mg/kg, route intraperitoneal; settings: in vivo; method in brief: as §2
Mus musculus [17] = experiment: Neurotoxicity in albino CF1 mouse assessed as minimal motor impairment at 100 mg/kg, ip after 1 hr by rotorod test; assay type: toxicity, organism-based; parameters: dose 100 mg/kg, route intraperitoneal; settings: in vivo; method in brief: as §2

SMILES | Activity (Mus musculus [1]) | Activity (Mus musculus [2]) | Activity (Mus musculus [3]) | Activity (Mus musculus [4]) | Activity (Mus musculus [5]) | Activity (Mus musculus [6]) | Activity (Mus musculus [7]) | Activity (Mus musculus [8]) | Activity (Mus musculus [9]) | Activity (Mus musculus [10]) | Activity (Mus musculus [11]) | ED50 (Mus musculus [12]) | ED50 (Mus musculus [13]) | Activity (Mus musculus [14]) | Activity (Mus musculus [15]) | Activity (Mus musculus [16]) | Activity (Mus musculus [17])
Cc1cccc(C)c1NC1CCOC1=O (stereo unspecified) | inactive | inactive | Non-toxic | inactive | Non-toxic | inactive | Non-toxic | inactive | Non-toxic |  |  |  |  |  |  |  | 
O=C1OCCC1NCc1ccccc1C(F)(F)F (racemic) | inactive | inactive | Non-toxic | inactive | Non-toxic | inactive | Non-toxic | inactive | Non-toxic |  |  |  |  |  |  |  | 
COc1cccc(N2CCN(C3CCOC3=O)CC2)c1 (racemic) | inactive | inactive | Non-toxic | Active | Non-toxic | inactive | Non-toxic | inactive | Non-toxic | 6% | 75% | 3 mg/kg | 3.2 mg/kg |  |  |  | 
CC1CC(N2CCN(c3ccccc3)CC2)C(=O)O1 (mixture of isomers) | inactive | inactive | Non-toxic | Active | Toxic | inactive | Non-toxic | inactive | Non-toxic |  |  |  |  | inactive | inactive | Non-toxic | Non-toxic
CN1CC[C@]23c4c5ccc(O)c4O[C@H]2[C@@H](O)C=C[C@H]3[C@H]1C5 [MORPHINE] |  |  |  |  |  |  |  |  |  |  |  | 2.4 mg/kg | 3.4 mg/kg |  |  |  | 
O=C1OCCC1N1CCN(c2ccc(F)cc2)CC1 (racemic) | inactive | inactive | Toxic | inactive | Toxic | inactive | Toxic | inactive | Toxic |  |  |  |  |  |  |  | 
CC(=O)Oc1ccccc1C(=O)O [ASPIRIN] |  |  |  |  |  |  |  |  |  |  |  | 39.2 mg/kg |  |  |  |  | 
CC1CC(NCc2ccccc2)C(=O)O1.Cl (mixture of isomers) | inactive | inactive | Non-toxic | inactive | Non-toxic | inactive | Non-toxic | inactive | Non-toxic |  |  |  |  |  |  |  | 
COc1ccc(CNC2CCOC2=O)cc1.Cl (racemic) | inactive | inactive | Non-toxic | inactive | Non-toxic | inactive | Non-toxic | inactive | Non-toxic |  |  |  |  |  |  |  | 
COc1ccc(N2CCN(C3CCOC3=O)CC2)cc1 (racemic) | inactive | inactive | Non-toxic | inactive | Non-toxic | inactive | Non-toxic | inactive | Non-toxic | -3% | 49% | 9.6 mg/kg | 32.5 mg/kg |  |  |  | 
CCN(CC)CC(=O)Nc1c(C)cccc1C [LIDOCAINE] |  |  |  |  |  |  |  |  |  | 132% | 173% |  |  |  |  |  | 
O=C1OCCC1N1C(=O)c2ccccc2C1=O (racemic) | inactive | inactive | Toxic | inactive | Toxic | inactive | Non-toxic | inactive | Non-toxic |  |  | 4.5 mg/kg | 33.9 mg/kg |  |  |  | 
Cl.O=C1OCCC1NCc1ccccc1 (racemic) | inactive | inactive | Non-toxic | inactive | Non-toxic | inactive | Non-toxic | inactive | Non-toxic | 1% | 64% | 2.4 mg/kg | 4.3 mg/kg |  |  |  | 
Cl.O=C1OCCC1N1CCOCC1 (racemic) | inactive | inactive | Non-toxic | inactive | Toxic | inactive | Non-toxic | inactive | Non-toxic |  |  | 5.4 mg/kg | 9.9 mg/kg |  |  |  | 
COc1cc2c(cc1OC)CN(C1CCOC1=O)CC2 (racemic) | inactive | inactive | Non-toxic | inactive | Non-toxic | inactive | Non-toxic | inactive | Non-toxic |  |  | 6.1 mg/kg | 39.8 mg/kg |  |  |  | 
O=C1CC(N2CCN(c3ccccc3)CC2)CO1 (racemic) | inactive | inactive | Toxic | inactive | Toxic | inactive | Non-toxic | inactive | Non-toxic |  |  |  |  |  |  |  | 
Cc1cccc(C)c1NC(=O)C1CCCCN1C (stereo unspecified) [MEPIVACAINE] |  |  |  |  |  |  |  |  |  | 95% | 117% |  |  |  |  |  | 
